Calls of active or inactive are those of the source. The rule behind the calls is not given here.
Tests used:
[1] = Stability in rat liver microsomes assessed as parent compound remaining level after 30 mins; format: ADME, Microsome; details: read-out: Stabilty
Mus musculus [2] = assay: Anti-obesity activity in overnight fasted C57BL/6J mouse model of diet-induced obesity assessed as improvement in glucose tolerance at 1 to 10 mg/kg, ip by intraperitoneal glucose tolerance test; format: functional, organism-based; details: dose 1-10 mg/kg
Procedure, shortened: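 Twelve-week-old C57BL/6J mice were given daily ip vehicle or 1, 5 or 10 mg/kg for 8 weeks on high-fat diet. After fasting (16 h per legend; "overnight" in methods), they received 2 g/kg D-glucose ip, and blood glucose was read with a glucometer. n = 6/group.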

Mus musculus [3] = assay: Anti-hepatic steatosis activity in C57BL/6J mouse model of diet-induced obesity assessed as reduction in plasma cholesterol level at 10 mg/kg, ip dosed daily for 8 weeks colorimetry; format: functional, organism-based
Mus musculus [4] = assay: Anti-obesity activity in C57BL/6J mouse model of diet-induced obesity assessed as effect on RER at 10 mg/kg, ip dosed daily for 8 weeks by indirect calorimetry; format: functional, organism-based
Procedure, shortened: (§1)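 Daily ip dosing of C57BL/6J mice on high-fat diet (60% fat calories), starting at 12 weeks of age, for eight weeks. Mice were housed singly in an eight-chamber open-circuit indirect calorimetry system and monitored for 72 h in the fed state. VO2 and VCO2 were recorded. RER = VCO2/VO2; heat production = (3.185 + 1.232 × RER) × VO2. n = 5/group; means SEM.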

Mus musculus [5] = assay: Anti-obesity activity in C57BL/6J mouse model of diet-induced obesity assessed as induction of thermogenic activity by measuring increase in Ucp1 protein expression in BAT at 10 mg/kg, ip dosed daily for 8 weeks immunohistochemistry; format: functional, organism-based
Procedure, shortened: (§2)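 C57BL/6J mice fed a 60% fat-calorie diet from 12 weeks of age, dosed ip daily for eight weeks. For Ucp1 mRNA, total RNA was extracted from BAT or iWAT with TRIzol and analysed by quantitative RT-PCR as relative expression. UCP1 protein was detected by immunohistochemistry on five-micron paraffin sections. n = 5/group.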

Mus musculus [6] = assay: Anti-obesity activity in C57BL/6J mouse model of diet-induced obesity assessed as induction of thermogenic activity by measuring increase in Ucp1 protein expression in iWAT at 10 mg/kg, ip dosed daily for 8 weeks immunohistochemistry; format: functional, organism-based; procedure, shortened: as §2
Mus musculus [7] = assay: Anti-obesity activity in C57BL/6J mouse model of diet-induced obesity assessed as increase in VCO2 at 10 mg/kg, ip dosed daily for 8 weeks by indirect calorimetry; format: functional, organism-based; procedure, shortened: as §1
Mus musculus [8] = assay: Anti-hepatic steatosis activity in C57BL/6J mouse model of diet-induced obesity assessed as reduction in hepatic triacylglycerol at 10 mg/kg, ip dosed daily for 8 weeks colorimetry; format: functional, organism-based
Mus musculus [9] = assay: Anti-obesity activity in C57BL/6J mouse model of diet-induced obesity assessed as reduction in adipocyte size in eWAT at 10 mg/kg, ip dosed daily for 8 weeks by H and E staining based histological analysis; format: functional, organism-based
Procedure, shortened: (§3)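 C57BL/6J mice, 12 weeks old, given daily ip vehicle or drug during 8 weeks of high-fat diet (60% fat calories). Sacrificed after 6 h fasting. Five-micron paraffin sections of eWAT, iWAT and BAT were deparaffinized and stained with H&E. Crown-like structures, adipocyte size, lipid droplets and multilocular cells were assessed. Scale bar 100 μm.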

[10] = Drug level in ICR mouse brain at 10 mg/kg, ip after 1 hr; format: ADME, organism-based; details: read-out: Drug uptake
Procedure, shortened: (§4)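 Male ICR mice received 10 mg/kg ip in DMSO/PEG400/saline 5:40:55 (v/v/v), 5 mL/kg. At 1 h, heart blood was spun to plasma. Mice were perfused with heparinized saline, and brains were homogenized in 3 volumes PBS. Analyte was quantified by LC-MS/MS. Brain quantification limit 31.3 ng/g. n = 3; mean SD.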

CYP3A4 = CYP3A4 (Homo sapiens, UniProt P08684); assay: Inhibition of CYP3A4 (unknown origin) at 10 uM relative to control; format: ADME
Mus musculus [11] = assay: Anti-obesity activity in C57BL/6J mouse model of diet-induced obesity assessed as increase in heat production at 10 mg/kg, ip dosed daily for 8 weeks by indirect calorimetry; format: functional, organism-based; procedure, shortened: as §1
[12] = Drug level in ICR mouse plasma at 10 mg/kg, ip after 1 hr; format: ADME, organism-based; procedure, shortened: as §4
Mus musculus [13] = assay: Anti-obesity activity in C57BL/6J mouse model of diet-induced obesity assessed as induction of thermogenic activity by measuring increase in Ucp1 mRNA expression in BAT at 10 mg/kg, ip dosed daily for 8 weeks by RT-PCR analysis; format: functional, organism-based; procedure, shortened: as §2
Mus musculus [14] = assay: Anti-obesity activity in C57BL/6J mouse model of diet-induced obesity assessed as reduction in lipid droplet size at 10 mg/kg, ip dosed daily for 8 weeks by H and E staining based histological analysis; format: functional, organism-based; procedure, shortened: as §3
Mus musculus [15] = assay: Anti-obesity activity in C57BL/6J mouse model of diet-induced obesity assessed as reduction in adipose tissues by measuring iWAT at 10 mg/kg, ip dosed daily for 8 weeks; format: functional, organism-based
Procedure, shortened: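 After eight weeks of daily ip dosing at 10 mg/kg with high-fat diet (60% fat calories) in C57BL/6J mice starting at 12 weeks, gross appearance of dissected eWAT, iWAT and BAT was photographed against a 1 cm × 1 cm grid.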

CYP2D6 = CYP2D6 (Homo sapiens, UniProt P10635); assay: Inhibition of CYP2D6 (unknown origin) at 10 uM relative to control; format: ADME
hERG (KCNH2) = hERG (KCNH2) (Homo sapiens, UniProt Q12809); assay: Inhibition of human ERG at 10 uM relative to control
Mus musculus [16] = assay: Anti-obesity activity in C57BL/6J mouse model of diet-induced obesity assessed as increase in multilocular adipocytes at 10 mg/kg, ip dosed daily for 8 weeks by H and E staining based histological analysis; format: functional, organism-based; procedure, shortened: as §3
Mus musculus [17] = assay: Anti-obesity activity in C57BL/6J mouse model of diet-induced obesity assessed as reduction in adipocyte size in iWAT at 10 mg/kg, ip dosed daily for 8 weeks by H and E staining based histological analysis; format: functional, organism-based; procedure, shortened: as §3
CYP1A2 = molecular target: T1, CYP1A2 (Homo sapiens, UniProt P05177); assay: Inhibition of CYP1A2 (unknown origin) at 10 uM relative to control; format: ADME
T1 sequence (P05177 whole entry): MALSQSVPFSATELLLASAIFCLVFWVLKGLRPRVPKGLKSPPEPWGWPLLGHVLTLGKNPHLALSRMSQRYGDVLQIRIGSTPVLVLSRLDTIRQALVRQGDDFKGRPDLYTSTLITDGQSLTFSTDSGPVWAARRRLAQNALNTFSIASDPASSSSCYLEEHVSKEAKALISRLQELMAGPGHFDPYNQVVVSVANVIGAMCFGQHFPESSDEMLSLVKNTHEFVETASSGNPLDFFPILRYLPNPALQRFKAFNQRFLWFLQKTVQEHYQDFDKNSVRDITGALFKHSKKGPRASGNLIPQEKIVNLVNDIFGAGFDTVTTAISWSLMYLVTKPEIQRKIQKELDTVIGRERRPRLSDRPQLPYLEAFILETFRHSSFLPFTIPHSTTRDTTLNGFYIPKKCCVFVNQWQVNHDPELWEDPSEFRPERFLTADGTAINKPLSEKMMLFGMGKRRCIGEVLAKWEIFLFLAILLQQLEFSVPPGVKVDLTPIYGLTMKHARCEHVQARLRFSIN

CYP3A4, sequence (P08684 whole entry): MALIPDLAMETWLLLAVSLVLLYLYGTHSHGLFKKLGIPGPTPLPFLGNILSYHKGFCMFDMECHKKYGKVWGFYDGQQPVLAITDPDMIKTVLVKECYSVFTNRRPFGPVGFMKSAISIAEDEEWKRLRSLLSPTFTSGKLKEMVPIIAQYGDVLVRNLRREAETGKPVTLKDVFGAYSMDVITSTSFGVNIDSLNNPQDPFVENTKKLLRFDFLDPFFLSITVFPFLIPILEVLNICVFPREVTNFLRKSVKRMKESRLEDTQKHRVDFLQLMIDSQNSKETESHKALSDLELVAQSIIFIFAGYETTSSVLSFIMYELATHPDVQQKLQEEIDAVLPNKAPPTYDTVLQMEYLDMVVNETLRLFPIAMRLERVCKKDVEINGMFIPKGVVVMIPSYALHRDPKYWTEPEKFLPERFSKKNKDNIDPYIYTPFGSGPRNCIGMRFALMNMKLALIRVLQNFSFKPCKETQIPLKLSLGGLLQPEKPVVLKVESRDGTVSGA
CYP2D6, sequence (P10635 whole entry): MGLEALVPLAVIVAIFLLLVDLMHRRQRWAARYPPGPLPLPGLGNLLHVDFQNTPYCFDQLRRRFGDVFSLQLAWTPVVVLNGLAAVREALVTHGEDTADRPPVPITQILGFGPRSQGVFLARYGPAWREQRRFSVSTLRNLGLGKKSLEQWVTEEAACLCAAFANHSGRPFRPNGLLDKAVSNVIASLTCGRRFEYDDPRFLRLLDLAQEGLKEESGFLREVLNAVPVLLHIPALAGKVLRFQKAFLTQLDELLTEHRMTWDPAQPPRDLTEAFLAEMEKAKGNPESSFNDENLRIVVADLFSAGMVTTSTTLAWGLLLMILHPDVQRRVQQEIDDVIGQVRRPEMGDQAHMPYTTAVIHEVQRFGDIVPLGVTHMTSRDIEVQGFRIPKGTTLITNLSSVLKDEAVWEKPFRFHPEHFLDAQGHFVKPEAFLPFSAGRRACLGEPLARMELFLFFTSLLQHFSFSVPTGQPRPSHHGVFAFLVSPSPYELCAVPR
hERG (KCNH2), sequence (Q12809 whole entry): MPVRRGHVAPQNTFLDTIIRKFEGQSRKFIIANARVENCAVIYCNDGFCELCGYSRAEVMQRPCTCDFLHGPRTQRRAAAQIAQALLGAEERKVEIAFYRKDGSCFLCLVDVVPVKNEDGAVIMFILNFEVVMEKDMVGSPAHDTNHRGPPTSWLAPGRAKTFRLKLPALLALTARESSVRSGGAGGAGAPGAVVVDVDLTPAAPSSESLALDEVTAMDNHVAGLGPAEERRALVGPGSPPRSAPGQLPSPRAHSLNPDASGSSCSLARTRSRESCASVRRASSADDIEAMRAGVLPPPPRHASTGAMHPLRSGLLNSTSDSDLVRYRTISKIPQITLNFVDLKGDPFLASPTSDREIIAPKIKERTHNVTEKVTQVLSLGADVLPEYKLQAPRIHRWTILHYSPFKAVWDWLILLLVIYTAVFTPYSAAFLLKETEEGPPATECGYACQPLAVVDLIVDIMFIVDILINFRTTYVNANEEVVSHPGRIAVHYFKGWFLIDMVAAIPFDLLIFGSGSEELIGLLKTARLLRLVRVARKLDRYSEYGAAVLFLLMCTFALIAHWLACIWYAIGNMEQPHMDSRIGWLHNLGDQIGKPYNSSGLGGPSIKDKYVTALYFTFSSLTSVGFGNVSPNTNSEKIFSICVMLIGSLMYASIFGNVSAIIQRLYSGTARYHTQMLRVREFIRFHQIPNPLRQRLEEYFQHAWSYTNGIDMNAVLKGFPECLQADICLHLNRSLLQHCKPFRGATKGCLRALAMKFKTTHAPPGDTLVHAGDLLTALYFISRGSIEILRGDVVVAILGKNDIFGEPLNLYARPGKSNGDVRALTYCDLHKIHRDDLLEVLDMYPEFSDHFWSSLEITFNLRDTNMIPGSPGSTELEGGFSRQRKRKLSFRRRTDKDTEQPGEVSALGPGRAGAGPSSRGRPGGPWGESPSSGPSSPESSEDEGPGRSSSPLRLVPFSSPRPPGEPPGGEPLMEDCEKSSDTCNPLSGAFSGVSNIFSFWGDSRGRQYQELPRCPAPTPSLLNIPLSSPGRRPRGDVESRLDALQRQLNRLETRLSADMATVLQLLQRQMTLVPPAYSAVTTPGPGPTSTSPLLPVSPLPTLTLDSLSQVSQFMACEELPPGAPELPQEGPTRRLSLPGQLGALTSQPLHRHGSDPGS

COc1ccc(-c2nc(-c3ccc(C[C@H](N)C(=O)O)cc3)no2)cc1-c1ccc(O)cc1.Cl
remaining at 0.5 h [1]: 85% | Activity (Mus musculus [2]): Dose-dependent effect | Activity (Mus musculus [3]): Active | Activity (Mus musculus [4]): inactive | Activity (Mus musculus [5]): Active | Activity (Mus musculus [6]): inactive | Activity (Mus musculus [7]): Active | Activity (Mus musculus [8]): Active | Activity (Mus musculus [9]): Active | concentration at 1 h [10]: < 31.3 ng/g | inhibition at 10 µM (CYP3A4): < 1% | Activity (Mus musculus [11]): Active | concentration at 1 h [12]: 3110 ng/mL | Activity (Mus musculus [13]): Active | Activity (Mus musculus [14]): Active | Activity (Mus musculus [15]): Active | inhibition at 10 µM (CYP2D6): < 1% | inhibition at 10 µM (hERG (KCNH2)): 24.3% | Activity (Mus musculus [16]): Active | Activity (Mus musculus [17]): Active | inhibition at 10 µM (CYP1A2): 3.2%

From ChEMBL document CHEMBL4706651, “Peripheral Selective Oxadiazolylphenyl Alanine Derivatives as Tryptophan Hydroxylase 1 Inhibitors for Obesity and Fatty Liver Disease” (J Med Chem, 2021)
